Results: article PMC6437812 (ChemistryOpen, 2019)

Legend:
[1] = system: A549 and SK-BR-3 cell lines; assay: Autophagy observed under the microscope; format: cell-based, human; details: 10 μM
[2] = target: recombinant human full-length Hsp90α (Homo sapiens, UniProt P07900); assay: FP assay, competition with FITC-GM; format: binding
[3] = system: breast cancer SK-BR-3 cell line; assay: SRB anti-proliferative assay, SK-BR-3; format: cell-based; details: Homo sapiens, SK-BR-3, 120 h, read-out: SK-BR-3 (IC50±SD, μM) for 120 h
Summary of the method: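 Cells from ATCC, grown in DMEM with 10 % FBS at 37 °C and 5 % CO2. Seeded in 96-well plates overnight, then exposed to increasing concentrations in triplicate for 72 h, or for a prolonged 120 h. Growth was read by sulforhodamine B staining at OD 510 nm. IC50 came from curve fitting.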

HER2 = assay: Western blot of Hsp90 client protein HER2 in SK-BR-3 cells; format: cell-based, human; details: 20 μM, 12 h
Summary of the method: (§1)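 SK‐BR‐3 cells (DMEM, 10 % FBS) were exposed to test compound at 20 μM for 12 h, washed in ice-cold PBS and lysed in SDS sample buffer. Equal lysate amounts went through SDS‐PAGE and PVDF transfer, with blocking in 5 % milk/TBST pH 7.6. Primary antibodies were applied overnight at 4 °C and secondary antibodies 2 h at room temperature. Detection was by ECL.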

Hsp72 = assay: Western blot of Hsp72; format: cell-based, human; details: SK-BR-3 cells, 20 μM, 12 h
Summary of the method: as §1

Compound | expression of HER2 (HER2) | other results
Cc1cc(C)n(-c2nc(NN=Cc3c[nH]c4ccccc34)nc(Nc3ccc(Br)cc3)n2)n1 [Compound A1, 4‐(2‐((1H‐indol‐3‐yl)methylene)hydrazinyl)‐N‐(4‐bromophenyl)‐6‐(3,5‐dimethyl‐1H‐pyrazol‐1‐yl)‐1,3,5‐triazin‐2‐amine] | obviously reduced | induction of autophagy [1]: little autophagy was induced; competition with FITC-GM for binding to Hsp90α [2]: failed to compete; IC50 [3]: 10.8 ± 1.3 µM
Brc1ccc(Nc2nc(N/N=C\c3c[nH]c4ccccc34)nc(Nc3ccccc3)n2)cc1 [Compound A16] | obviously reduced | 
NNc1nc(Nc2ccccc2)nc(Nc2ccc(Br)cc2)n1 [Compound A20] | obviously reduced | 
NNc1nc(NCc2ccccc2)nc(Nc2ccc(Br)cc2)n1 [Compound A22] | obviously reduced | 
CCCNc1nc(NCCC)nc(Nc2ccc(Br)cc2)n1 [Compound A24] | obviously reduced | 
Brc1ccc(Nc2nc(NCc3ccccc3)nc(NCc3ccccc3)n2)cc1 [Compound A25] | obviously reduced | 
COC1=C2C[C@@H](C)C[C@H](OC)[C@H](O)[C@@H](C)/C=C(\C)[C@H](OC(N)=O)[C@@H](OC)/C=C\C=C(/C)C(=O)NC(=CC1=O)C2=O [GM, geldanamycin] |  | induction of Hsp72 (Hsp72): induced
